Experimental data published in ChEMBL document CHEMBL1122793, “Synthesis, characterization, and properties of a group of platinum (IV) complexes” (J Med Chem, 1984).

How the values were obtained:
Assay type in all cases: functional, cell-based
Conditions in all cases: Mus musculus
L1210 [1] = experiment: Compound was evaluated for antitumor activity against 10e 6 L1210 cells implanted intraperitoneally into mice after treatment on day 1
Method in brief: (§1)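 Mice received 10⁶ L1210 ascites cells ip and were treated ip on day 1 only. Treatment groups had six mice. The optimal dose was recorded in mg/kg, and activity was recorded as the maximum percent T/C, as defined in ref 9.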

L1210 [2] = experiment: Compound was evaluated for antitumor activity against 10e 6 L1210 cells implanted intraperitoneally into mice after treatment on days 1-5
Method in brief: (§2)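 Mice were implanted ip with 10⁶ L1210 ascites cells and treated ip on days 1-5, with the dose given in mg/kg per injection. Groups had six mice each. The read-out was the optimal dose and the maximum percent T/C, as defined in ref 9.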

L1210 [3] = experiment: Compound was evaluated for antitumor activity against 10e 6 L1210 cells implanted intraperitoneally into mice after treatment on day 1(maximum percentage toxicity); method in brief: as §1
L1210 [4] = experiment: Compound was evaluated for antitumor activity against 10e 6 L1210 cells implanted intraperitoneally into mice after treatment on days 1-5 (maximum percentage toxicity); method in brief: as §2
L1210 [5] = experiment: Compound was evaluated for antitumor activity against 10e 6 L1210 cells implanted intraperitoneally into mice after treatment on day 1(reference 9); method in brief: as §1
L1210 [6] = experiment: Compound was evaluated for antitumor activity against 10e 6 L1210 cells implanted intraperitoneally into mice after treatment on days 1-9
L1210 [7] = experiment: Compound was evaluated for antitumor activity against 10e 6 L1210 cells implanted intraperitoneally into mice after treatment on day 1(maximum percentage toxicity)(reference 9); method in brief: as §1
L1210 [8] = experiment: Compound was evaluated for antitumor activity against 10e 6 L1210 cells implanted intraperitoneally into mice after treatment on days 1-9 (maximum percentage toxicity)

## Dichloro-dibromo-diammonium platinum
L1210 [1]
  Optimal dose: 12 mg/kg
L1210 [2]
  Optimal dose: 0.75 mg/kg
L1210 [3]
  T/C: 136%
L1210 [4]
  T/C: 129%

## Dichloro-diammonium-platinum
L1210 [1]
  Optimal dose: 48 mg/kg
L1210 [5]
  Optimal dose: 120 mg/kg
L1210 [2]
  Optimal dose: 12 mg/kg
L1210 [6]
  Optimal dose: 20 mg/kg
L1210 [3]
  T/C: 150%
L1210 [7]
  T/C: 164%
L1210 [4]
  T/C: 157%
L1210 [8]
  T/C: 193%

## Tetrachloro-diammonium platinum
L1210 [1]
  Optimal dose: 32 mg/kg
L1210 [2]
  Optimal dose: 4 mg/kg
L1210 [3]
  T/C: 121%
L1210 [4]
  T/C: 114%
